Here are results for 17 molecules from ChEMBL document CHEMBL1126605, “Antitumor agents. 139. Synthesis and biological evaluation of thiocolchicine analogs 5,6-dihydro-6(S)-(acyloxy)- and 5,6-dihydro-6(S)-[(aroyloxy)methyl]-1,2,3-trimethoxy-9-(methylthio)-8H- cyclohepta[a]naphthalen-8-ones as novel cytotoxic and antimitotic agents” (J Med Chem, 1993).

Some results are limits rather than exact numbers.

Assay [1] concerns KB. Kind of assay: Cytotoxicity against human solid tumor nasopharyngeal carcinoma KB cell line. In kind it is functional. As to conditions: read-out: ED50 (the source's name).
The subject of assay [2] is HCT-8. Kind of assay: Cytotoxicity against human solid tumor Colon carcinoma HCT-8 cell line. In kind it is functional. The conditions noted are these: read-out: ED50 (the source's name).
Assay [3] concerns the target T1, Tubulin (Bos taurus, UniProt Q6B856+Q862L2+Q862F3). The assay is described as follows: Inhibition of tubulin polymerization with preincubation for 15 minutes at 37 degree Centigrade prior to addition of the GTP required for polymerization. The class given is functional.
In assay [4] the target is Tubulin (Bos taurus) (UniProt Q6B856+Q862L2+Q862F3). As to conditions: at 5 µM.
For assay [5], the system named is A549. Kind of assay: Cytotoxicity against human solid tumor lung carcinoma A549 cell line. In kind it is functional. As to conditions: read-out: ED50 (the source's name).
For assay [6], the system named is P388. Kind of assay: (§1) Cytotoxicity against murine P388 leukemia cell line. In kind it is functional. The conditions noted are these: Mus musculus, read-out: ED50 (the source's name).
The subject of assay [7] is Burkitts lymphoma cell. The assay is described as follows: Growth inhibition on human burkitt lymphoma cells after 36 h. In kind it is functional, cell-based.
Assay [8] concerns TE-671. Kind of assay: Cytotoxicity against human central nervous system carcinoma TE671 cell line. The class given is functional. The conditions noted are these: read-out: ED50 (the source's name).
The target in assay [9] is T1, Tubulin. Kind of assay: Evaluated for the inhibition of tubulin polymerization without pre-incubation. In kind it is functional.
Assay [10] relates to RPMI-7951. The assay is described as follows: cells. The conditions noted are these: Homo sapiens, read-out: ED50 (the source's name). The class given is functional.
Assay [11] addresses T1, Tubulin. Kind of assay: Compound was evaluated for the inhibition of tubulin polymerization without pre-incubation. In kind it is functional. In outline:
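Drug, tubulin and the GTP needed for polymerization were all mixed before the reaction mixtures were incubated at 37 °C, with no drug–tubulin preincubation. IC50 is the drug concentration inhibiting polymerization, given ± SD from at least three experiments per compound.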

Assay [12] relates to P388. Described as §1. As to conditions: Mus musculus, read-out: ED50 (the source's name). In kind it is functional, Homo sapiens.

What is called IC50 is the concentration at which inhibition is half-maximal. A lower IC50 goes with greater potency. The term inhibition denotes the percentage by which the read-out fell short of the control. A high value points to a strong effect. For the molecule `CC(C)n1cnc2c(Nc3ccc(Br)cc3)nc(N3CCC[C@@H]3CO)nc21`, the EC50 in assay [1] worked out at 144 nM; in assay [2], 160 nM; in assay [5], 240 nM; in assay [6] it was 144 nM; in assay [8], 26 nM; in assay [10], 134 nM. Further, the results for the IC50 in assay [3], in assay [7] and in assay [9] were 3600 nM, 60 nM and 3700 nM, respectively. For the same molecule, the inhibition in [4] was 53%.
In the case of `COc1ccc(C(=O)OC[C@H]2Cc3cc(OC)c(OC)c(OC)c3-c3ccc(SC)c(=O)cc32)cc1`, the EC50 in [1] was 806 nM; in [2], 3280 nM; in assay [5], greater than 10 µg/mL; in assay [6], 138 nM; in assay [8] it was 2 nM; in [10], 806 nM. Further, in [3], the IC50 is greater than 40000 nM. In assay [4], this molecule displayed an inhibition of 0%.
Turning to `COc1cc2c(c(OC)c1OC)-c1ccc(SC)c(=O)cc1[C@@H](COC(=O)c1ccc(F)cc1)C2`, the EC50 in assay [1] came to 1070 nM; in [2], 1970 nM; in assay [5], 1570 nM; in assay [6], 81 nM; in [8] it was 1250 nM; in assay [10], 926 nM. The molecule also yielded an IC50 in [3] greater than 40000 nM. In addition, the inhibition in assay [4] amounted to 0%.
With `COc1cc2c(cc1O)CCc1cc(OC)c(OC)c(OC)c1-2`, the IC50 in assay [11] was greater than 100000 nM.
`CCC(=O)OC[C@H]1Cc2cc(OC)c(OC)c(OC)c2-c2ccc(SC)c(=O)cc21`: the EC50 came out at 93 nM in assay [1]; 162 nM in assay [2]; 220 nM in [5]; 8 nM in assay [6]; 0.12 nM in assay [8]; 0.093 nM in assay [10]. In assay [3], this molecule gave an IC50 of 3400 nM. Further, in [4], the inhibition was found to be 83%.
Take `C=C1Cc2cc(OC)c(OC)c(OC)c2-c2ccc(SC)c(=O)cc21`: the EC50 in assay [1] is 140 nM; in assay [2], 196 nM; in assay [5] it was 252 nM; in [6], 22 nM; in [8], 0.084 nM; in assay [10], 0.084 nM. Also, the IC50 in assay [3] is 2400 nM; in assay [9], 2800 nM. The molecule also displayed an inhibition in assay [4] of 91%.
Consider `COc1cc2c(ccc3cc(OC)c(OC)c(OC)c32)cc1O`, for which, in assay [11], the half-maximal inhibitory concentration (IC50) was 100000 nM.
Regarding `COc1cc2c(c(OC)c1OC)-c1ccc(SC)c(=O)cc1[C@@H](COC(C)=O)C2`, the EC50 in assay [1] was found to be 132 nM; in assay [2], 5710 nM; in assay [5] it was 1940 nM; in assay [6], 96 nM; in [8], 1320 nM; in [10], 144 nM. For the same molecule, in [3], the IC50 is 3400 nM. The inhibition in assay [4] is 56%.
Consider `COc1cc2c(c(OC)c1OC)-c1ccc(SC)c(=O)cc1[C@@H](COC(=O)c1cccc(C#N)c1)C2`, for which the EC50 came out at 139 nM in assay [1]; 5780 nM in assay [2]; 8220 nM in [5]; 99 nM in assay [6]; 1530 nM in [8]; 629 nM in assay [10]. This molecule yielded an IC50 in [3] greater than 40000 nM. The inhibition in assay [4] was determined as 0%.
On to `COc1cc2c(c(OC)c1OC)-c1ccc(SC)c(=O)cc1[C@@H](COC(=O)c1ccc(Br)cc1)C2`, for which the EC50 in assay [1] stood at 92 nM; in assay [2], 9200 nM; in assay [5], 17000 nM; in assay [6] it was 110 nM; in assay [8] it was 129 nM; in assay [10], 110 nM. In [3], this molecule registered an IC50 greater than 40000 nM. Also, in assay [4], the inhibition was found to be 2%.
Consider `COc1cc2c(c(OC)c1OC)-c1ccc(SC)c(=O)cc1[C@@H](COC(=O)c1ccc([N+](=O)[O-])cc1)C2`, for which the EC50 amounted to 13 nM in assay [1]; 5670 nM in [2]; 4280 nM in assay [5]; 10 nM in [6]; 10 nM in assay [8]; 114 nM in assay [10]. For the same molecule, the IC50 in assay [3] stood at 6600 nM; in [7], 20 nM. Besides, in assay [4], the inhibition was found to be 78%.
Regarding `COc1cc2c(c(OC)c1OC)-c1ccc(OC)c(=O)cc1[C@@H](NC(C)=O)CC2` [COLCHICINE], the EC50 in [12] is 100 nM; in assay [1], 2 nM; in [2] it was 175 nM; in assay [5] it was 18 nM; in [8] it was 1 nM; in assay [10], 1 nM. This molecule returned an IC50 in assay [7] of 50 nM.
As to `COc1cc2c(c(OC)c1OC)-c1ccc(SC)c(=O)cc1[C@@H](COC(=O)c1ccccc1F)C2`, the EC50 in assay [1] amounted to 110 nM; in [2] it was 6400 nM; in assay [5], 140 nM; in [6], 12 nM; in [8] it was 129 nM; in assay [10], 40 nM. For the same molecule, the IC50 in [3] was 3000 nM; in assay [9], 3800 nM. This molecule registered an inhibition in [4] of 91%.
For the molecule `CCCC(=O)OC[C@H]1Cc2cc(OC)c(OC)c(OC)c2-c2ccc(SC)c(=O)cc21`, the EC50 in [1] was 0.13 nM; in [2] it was 3040 nM; in assay [5], 1370 nM; in assay [6] it was 0.09 nM; in [8], 23 nM; in assay [10] it was 0.022 nM. The molecule also displayed an IC50 in [3] of 4500 nM. The same molecule came in with an inhibition in [4] of 46%.
As to `COc1cc2c(c(OC)c1OC)-c1ccc(SC)c(=O)cc1[C@@H](COC(=O)c1cccc(F)c1)C2`, the EC50 came to 110 nM in assay [1]; 161 nM in [2]; 80 nM in [5]; 141 nM in assay [6]; 0.02 nM in [8]; 100 nM in assay [10]. The IC50 in [3] was greater than 40000 nM. The inhibition in assay [4] came to 0%.
Regarding `CCOC(=O)OC[C@H]1Cc2cc(OC)c(OC)c(OC)c2-c2ccc(SC)c(=O)cc21`, the EC50 in assay [1] amounted to 11 nM; in [2] it was 179 nM; in [5], 0.001 nM; in [6] it was 16 nM; in [8], 0.001 nM; in assay [10] it was 0.001 nM. Further, the IC50 in assay [3] worked out at 3700 nM; in assay [9], 4300 nM. Moreover, the inhibition in [4] is 60%.
Regarding `COc1cc2c(c(OC)c1OC)-c1ccc(SC)c(=O)cc1[C@@H](COC(=O)c1cccc([N+](=O)[O-])c1)C2`, the EC50 amounted to 1050 nM in assay [1]; 19 nM in [2]; 1470 nM in assay [5]; 1050 nM in [6]; 936 nM in assay [8]; 1090 nM in assay [10]. The IC50 in assay [3] is greater than 40000 nM; in assay [7] it was 600 nM. The same molecule yielded an inhibition in [4] of 0%.
